Laboratory results reported in PubChem BioAssay AID588621 (Sanford-Burnham Center for Chemical Genomics, 2011).
Screen size: about 360,000 compounds; about 890 (0.25%) were called active.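 The calls were made as follows: active = inhibition at 20 µM, scaled per plate between control wells, above about 37% (limit read from the data); inactive = the rest.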 Shown is part of a subset that was picked to be rich in actives.

These molecules were tested against Tyrosine-protein phosphatase non-receptor type 5 (Homo sapiens) (UniProt P54829) (assay: inhibition of human PTPN5 enzyme activity – biochemical, fluorescence intensity, uHTS, primary screen (AID 588621;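 also: 0% = DMSO with enzyme and substrate and 100% = substrate only without enzyme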)). Conditions: recombinant STEP, OMFP fluorogenic substrate, at 20 µM, active compounds read high.
Chain of Tyrosine-protein phosphatase non-receptor type 5 (Homo sapiens) (P54829 whole entry, looked up): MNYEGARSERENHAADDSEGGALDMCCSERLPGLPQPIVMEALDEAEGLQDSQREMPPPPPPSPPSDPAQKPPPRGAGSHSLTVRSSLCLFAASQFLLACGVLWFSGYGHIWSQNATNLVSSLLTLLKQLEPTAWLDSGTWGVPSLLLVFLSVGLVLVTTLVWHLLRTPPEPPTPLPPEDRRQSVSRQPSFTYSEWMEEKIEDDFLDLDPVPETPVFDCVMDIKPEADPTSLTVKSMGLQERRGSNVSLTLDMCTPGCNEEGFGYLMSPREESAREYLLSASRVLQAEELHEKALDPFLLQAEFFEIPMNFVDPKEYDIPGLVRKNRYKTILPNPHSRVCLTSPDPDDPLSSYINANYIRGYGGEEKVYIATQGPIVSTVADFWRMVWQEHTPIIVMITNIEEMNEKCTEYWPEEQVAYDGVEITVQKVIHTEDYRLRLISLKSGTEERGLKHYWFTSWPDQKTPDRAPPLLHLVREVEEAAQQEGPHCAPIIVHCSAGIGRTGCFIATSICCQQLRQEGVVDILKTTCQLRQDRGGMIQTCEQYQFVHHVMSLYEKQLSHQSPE
Method in brief: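 Assay system: isolated STEP enzyme. Buffer or medium: pH 6.0 Bis-Tris with DTT and Tween 20. Also added: fluorogenic phosphatase substrate OMFP at 25 µM final. Dosing: 20 µM, 1% DMSO. Timing: 20 min reaction, room temperature, in the dark. Measured by: fluorescence intensity, excitation 480 nm, emission 540 nm. Evaluation: normalized % inhibition.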
With `S=C(Nc1ccc2c(c1)OCO2)N1CCCC1` the inhibition was -3.3% (inactive). In the case of `O=C(CCSCCc1ccccn1)Nc1nccs1`, the inhibition is reported as -2.2% (inactive). With `O=C(CCS(=O)(=O)c1ccc2c(c1)NC(=O)CS2)NCc1ccccc1Cl` the inhibition was 1.6% (inactive). With `O=C(Nc1cccnc1)c1cc2cc(Br)ccc2oc1=O` the inhibition was 86.4% (active). With `CCc1ccccc1NC(=O)CN1CCN(C(=O)c2cc(C3CC3)nn2-c2ccccc2)CC1` the inhibition was -3.2% (inactive). In the case of `CCOc1nnc(C)c2c(C)n(-c3cccc(Cl)c3)nc12`, the inhibition is reported as -2.6% (inactive). For `CCOc1ccc(C(=O)NCC(=O)N2CCN(c3ccc(C(F)(F)F)cn3)CC2)cc1`, the inhibition was -0.1% (inactive). For `O=C(Nc1ccc(N2CCN(C(=O)C3CC3)CC2)cc1)c1cccs1`, the inhibition was -1.5% (inactive). With `Cc1ccc(-n2c(SCC(=O)NCc3ccc4c(c3)OCO4)nnc2-c2cccnc2)c(C)c1` the inhibition was -2.7% (inactive). With `O=S(=O)(NCC1CN(S(=O)(=O)c2ccc3c(c2)OCCO3)C1)c1c(F)cccc1F` the inhibition was -0.5% (inactive). In the case of `CCCCNC1(C#N)CCN(Cc2ccccc2)CC1`, the inhibition is reported as -2.5% (inactive). In the case of `CCc1c(Nc2ccccc2Cl)nc(N)[nH]c1=O`, the inhibition is reported as -2.5% (inactive). With `Cn1c2ccccc2c(=O)c2c(=O)n(Cc3ccco3)c(COc3ccccc3)nc21` the inhibition was 70.7% (active). `COc1ccccc1NC(=O)C(C)OC(=O)CC1CCCC1` (centres undefined) was tested, and the inhibition was -2.3% (inactive). For `N#Cc1ccc(C(=O)Nc2cccc3cccnc23)c(F)c1`, the inhibition was 97.4% (active). `CCCCN(C)Cc1c(C)[nH]c2ccc(Cl)cc2c1=O` was tested, and the inhibition was -4.1% (inactive). For `CCC1(C)N(O)C(C)(C)C(c2ccc(OC)cc2)=[N+]1[O-]` (centres undefined), the inhibition was -1.7% (inactive). `CNC(=O)NC(=O)C(OC(=O)c1cccc(S(=O)(=O)N2CCCCC2)c1)c1ccccc1` (centres undefined) was tested, and the inhibition was -0.2% (inactive). With `C/C(O)=C\c1nc(=O)c2c(C)cc(C)nc2n1-c1ccccc1` the inhibition was 1.8% (inactive). With `C=CC1=C(C(=O)O)N2C(=O)[C@@H](NC(=O)/C(=N\OCC(=O)O)c3csc(N)n3)[C@H]2SC1` the inhibition was 85.4% (active). With `Cc1cc(-c2nnc(SCC(=O)Nc3ccc(F)cc3)n2N)n[nH]1` the inhibition was -1.1% (inactive). For `N#Cc1c(-c2ccccc2)nc(SCc2cccc(C(F)(F)F)c2)[nH]c1=O`, the inhibition was 2.7% (inactive). With `COc1ccc(/C=N/NC(=O)Cn2cc(C(F)(F)F)ccc2=O)cc1` the inhibition was -2.6% (inactive). For `CCCCC[C@@H]1C=C(C(=O)O)[C@H](c2ccc(C#N)cc2)N1S(=O)(=O)c1ccc(C)cc1`, the inhibition was -1.7% (inactive). In the case of `CCN(C(=O)COc1ccc(C(=O)c2ccccc2)cc1)c1ccccc1`, the inhibition is reported as -1.7% (inactive). For `CC(=O)c1nc(N2C(=O)C3CC=C(C)CC3C2=O)sc1C` (centres undefined), the inhibition was -0.6% (inactive). `COC(=O)C1=C(C)NC(=S)NC1c1ccc(OCC(=O)N2CC(C)OC(C)C2)c(OC)c1` (centres undefined) was tested, and the inhibition was -3.9% (inactive). `O=C1CCC(C(=O)Nc2ccc(OC(F)F)cc2)N1` (centres undefined) was tested, and the inhibition was 1.3% (inactive). With `Cc1c(C#N)c2ncn(CC#N)c(=O)c2n1-c1ccccc1` the inhibition was -3.8% (inactive). With `O=S(=O)(c1ccc(-c2ccno2)s1)N1CCCCC1` the inhibition was -0.2% (inactive). For `CCO[C@H]1OC(C(=O)N2CCCCCCC2)=C[C@@H](c2ccc(C(F)(F)F)cc2)[C@@H]1CCCO`, the inhibition was 0.1% (inactive). For `Cc1c(CCC(=O)O)c(=O)oc2cc(OCc3ccc(Br)cc3)ccc12`, the inhibition was 5.4% (inactive). In the case of `C/C(=N\Nc1ccccc1)c1cccs1`, the inhibition is reported as -1.1% (inactive). For `COc1cc(OC)c(-n2cc(-c3ccc(Cl)cc3)[nH]c2=O)cc1Cl`, the inhibition was 0.7% (inactive). `Nc1c(Cl)cc(-c2csc(N3CCCC3c3nc4cc(Cl)c(Cl)cc4n3CCOCCO)n2)cc1Cl` (centres undefined) was tested, and the inhibition was 36.9% (active). In the case of `CCOc1cc(CO)ccc1OCC(=O)N1CCCCC1`, the inhibition is reported as -1.4% (inactive). In the case of `CCc1cccc(NC(=S)N(CCN(C)C)C2CCN(C(C)C)CC2)c1`, the inhibition is reported as 4.4% (inactive). For `Cc1noc(C)c1CCC(=O)N1CCCC(CO)(Cc2ccccc2)C1` (centres undefined), the inhibition was -1.7% (inactive). In the case of `O=C(CCN1C(=O)c2ccncc2C1=O)Nc1cc(F)ccc1F`, the inhibition is reported as -2.7% (inactive). In the case of `COc1ccc2c(c1)CCc1c(C(=O)N3CCc4ccccc4C3)noc1-2`, the inhibition is reported as -1% (inactive). For `Cc1ccc(OCC(=O)NCCCNC(=O)c2cccnc2)cc1C`, the inhibition was 2.8% (inactive). `CC1C(=O)NC(=O)C1c1ccccc1` (centres undefined) was tested, and the inhibition was -2% (inactive). `Cc1ccc(-n2c(N)c(C(=O)N3CCOCC3)sc2=S)c(C)c1` was tested, and the inhibition was 5.2% (inactive). For `CCc1ccccc1N(CC(=O)NCCSCc1ccco1)S(C)(=O)=O`, the inhibition was -1.4% (inactive). For `Nc1cc(=O)c2[nH]cnc2[nH]1`, the inhibition was -4.7% (inactive). `Cc1ccnc(N2CCN(C(=O)CSc3nc4ccccc4nc3N3CCCCC3)CC2)c1` was tested, and the inhibition was 7.7% (inactive). For `c1ccc(-c2ccnc3nc(-n4cccc4)nn23)cc1`, the inhibition was -3.2% (inactive). With `OCCN1CCN(C(=S)c2ccc(-c3ccccc3)cc2)CC1` the inhibition was 92.5% (active). `COc1ccc(/C=N/NC(=O)C(C)N(c2ccc(OC)cc2)S(C)(=O)=O)cc1` (centres undefined) was tested, and the inhibition was 2.2% (inactive). `O=C(NCc1ccc(F)cc1)c1cc(C2CCCCN2C(=O)c2ccccn2)on1` (centres undefined) was tested, and the inhibition was -0.8% (inactive). With `CN(C)Cc1c(O)ccc2c(=O)c(-c3ccccc3Cl)coc12` the inhibition was 0.4% (inactive). For `O=c1nc(N2CCOCC2)nc2n1CCO2`, the inhibition was 4.3% (inactive). With `CC(C)NS(=O)(=O)c1ccc(OCC(=O)NC2CCCCCC2)cc1` the inhibition was -0.6% (inactive). For `N#Cc1c(-c2cccs2)nc(SCC(=O)c2ccc(Br)cc2)[nH]c1=O`, the inhibition was 78.8% (active). With `Cc1nnsc1C(=O)NCc1c(F)cccc1Cl` the inhibition was -0.5% (inactive). In the case of `CC(C)C(O)C1CCN(Cc2nc(Cc3ccccc3Cl)no2)CC1` (centres undefined), the inhibition is reported as -0.6% (inactive). In the case of `Cc1cccc(-n2c(N)c(C(=O)N3CCN(C)CC3)sc2=S)c1`, the inhibition is reported as 90.4% (active). `COc1ccc(NC(=O)COc2ccc(C(=O)OCC(=O)N(C)C3CCS(=O)(=O)C3)cc2OC)cc1` (centres undefined) was tested, and the inhibition was -4.8% (inactive). In the case of `C/C(=N\Nc1ccc(S(N)(=O)=O)cc1[N+](=O)[O-])c1cccs1`, the inhibition is reported as 97.5% (active). For `CCCCOc1ccc(NC(=O)[C@@H]2CCCN2C(=O)C2CCN(S(=O)(=O)c3ccc(C)cc3)CC2)cc1`, the inhibition was -0.4% (inactive). For `CCc1ccc(C2C(C#N)=C(N)N(N3CCOCC3)C3=C2C(=O)CC(C)(C)C3)s1` (centres undefined), the inhibition was -1.9% (inactive). `CC(O)C(NS(=O)(=O)c1ccc(Cl)cc1)C(=O)OCc1cc([N+](=O)[O-])cc2c1OCOC2` (centres undefined) was tested, and the inhibition was -3.7% (inactive). With `Cc1ccn2c(=O)nc(SCC(=O)NCc3ccc(F)cc3)nc2c1` the inhibition was 0.1% (inactive). `COc1ccc(CN2CCCC(CNC(=O)c3ccc(F)cc3)C2)cc1OC` (centres undefined) was tested, and the inhibition was 0.7% (inactive).
